Activity calls are given as the source filed them. The calls are words filed in the database; no cut-off is given here.
Tests used:
MRP1 (ABCC1) = MRP1 (ABCC1) (Homo sapiens, UniProt P33527); experiment: (§1) Inhibition of human MRP1 expressed in MDCK2 cells assessed as inhibition of calcein-AM efflux at 30 uM relative to reversan; type: cell-based, MDCK-II; settings: MDCK2 cells expressing human MRP1, probe calcein-AM, read-out: Imax
How it was run: (§2)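 MDCKII-MRP1 cells seeded at 20,000–25,000/well and washed next day with HEPES loading buffer, pH 7.4. Loaded 60 min at 37 °C with 0.5 µM calcein-AM in buffer with BSA and pluronic F127, plus compound (10 nM–100 µM). Cells were PFA-fixed, fluorescence read at 485/535 nm, DMSO control subtracted. […] Mean ± SEM, 2–4 experiments in triplicate.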

[1] = target: T1, Broad substrate specificity ATP-binding cassette transporter ABCG2 (Homo sapiens, UniProt Q9UNQ0); experiment: Inhibition of ABCG2 in human MCF7/Topo cells by Hoechst 33342 assay; type: cell-based
T1 sequence (Q9UNQ0 whole entry): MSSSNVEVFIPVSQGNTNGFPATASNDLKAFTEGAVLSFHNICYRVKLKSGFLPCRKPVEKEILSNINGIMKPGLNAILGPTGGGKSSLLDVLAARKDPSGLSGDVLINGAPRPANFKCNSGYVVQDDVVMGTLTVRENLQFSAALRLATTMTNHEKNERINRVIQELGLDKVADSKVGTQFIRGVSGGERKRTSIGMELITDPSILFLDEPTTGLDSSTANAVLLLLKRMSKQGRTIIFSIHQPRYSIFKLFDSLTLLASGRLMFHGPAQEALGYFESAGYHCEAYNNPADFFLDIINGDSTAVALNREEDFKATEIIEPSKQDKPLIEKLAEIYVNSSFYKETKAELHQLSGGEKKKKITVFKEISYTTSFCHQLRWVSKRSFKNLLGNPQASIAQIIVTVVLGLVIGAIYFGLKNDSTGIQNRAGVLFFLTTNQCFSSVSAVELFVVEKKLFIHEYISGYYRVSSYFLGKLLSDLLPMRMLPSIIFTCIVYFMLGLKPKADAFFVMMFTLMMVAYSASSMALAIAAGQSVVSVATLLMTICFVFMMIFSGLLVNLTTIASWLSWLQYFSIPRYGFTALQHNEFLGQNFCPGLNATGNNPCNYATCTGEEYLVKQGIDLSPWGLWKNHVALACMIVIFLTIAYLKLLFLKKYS

[2] = target: ATP-dependent translocase ABCB1 (Homo sapiens, UniProt P08183); experiment: Inhibition of ABCB1 in human KBV1 cells assessed as inhibition of calcein-AM efflux; type: cell-based
ABCG2 (BCRP) = target: T2, ABCG2 (BCRP) (Homo sapiens, UniProt Q9UNQ0); experiment: Inhibition of ABCG2 in human MCF7/Topo cells at 10 uM by Hoechst 33342 assay relative to fumitremorgin C; type: cell-based; settings: probe Hoechst 33342, read-out: Imax
T2 sequence (Q9UNQ0 whole entry): T1 sequence (Q9UNQ0 whole entry)
How it was run: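 Hoechst 33342 microplate assay in ABCG2-overexpressing MCF-7/Topo cells, kept in EMEM with 10% FCS and 550 nM topotecan. Imax relative to 10 µM fumitremorgin C (100%). IC50 from four-parameter logistic fit. Mean ± SEM, 2–4 experiments.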

ABCB1 (P-glycoprotein) = ABCB1 (P-glycoprotein) (Homo sapiens, UniProt P08183); experiment: Inhibition of ABCB1 in human KBV1 cells assessed as inhibition of calcein-AM efflux at 1 uM relative to tariquidar; type: cell-based; settings: probe calcein-AM, read-out: Imax
[3] = Chemical stability in DMEM culture medium supplemented with 10% FCS at 37 degC after 48 hrs by RP-HPLC analysis; type: physicochemical; settings: cattle
How it was run: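 Compounds held in DMEM with 10% FCS at 37 °C for up to 48 h, then analysed for degradation.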

HaCaT = experiment: Cytotoxicity against human HaCaT cells at 1 to 10 uM after 140 hrs by kinetic crystal violet staining based assay; type: cell-based
How it was run: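 Spontaneously immortalized human HaCaT keratinocytes in RPMI-1640 with pyruvate, HEPES and added glucose, pre-treated with EDTA before trypsinization. Cytotoxicity followed in a kinetic assay.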

[4] = target: Multidrug resistance-associated protein 1 (Homo sapiens, UniProt P33527); experiment: as §1; type: cell-based, MDCK-II; settings: mdck-ii, 30 µM; how it was run: as §2
MDCK2 [5] = experiment: Antiproliferative activity against human ABCC1 transfected MDCK2 cells assessed as reduction in cell proliferation at 1.5 uM by crystal violet staining based assay; type: functional
MDCK2 [6] = experiment: Antiproliferative activity against human ABCC1 transfected MDCK2 cells assessed as reduction in cell proliferation at 10 uM by crystal violet staining based assay; type: functional
How it was run: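 MDCKII-MRP1 cells transfected with human ABCC1, kept in DMEM with 10% FCS at 37 °C and 5% CO₂. Kinetic crystal violet chemosensitivity assay with the modulator alone; proliferation followed over time.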

Sequence of MRP1 (ABCC1) (P33527 whole entry): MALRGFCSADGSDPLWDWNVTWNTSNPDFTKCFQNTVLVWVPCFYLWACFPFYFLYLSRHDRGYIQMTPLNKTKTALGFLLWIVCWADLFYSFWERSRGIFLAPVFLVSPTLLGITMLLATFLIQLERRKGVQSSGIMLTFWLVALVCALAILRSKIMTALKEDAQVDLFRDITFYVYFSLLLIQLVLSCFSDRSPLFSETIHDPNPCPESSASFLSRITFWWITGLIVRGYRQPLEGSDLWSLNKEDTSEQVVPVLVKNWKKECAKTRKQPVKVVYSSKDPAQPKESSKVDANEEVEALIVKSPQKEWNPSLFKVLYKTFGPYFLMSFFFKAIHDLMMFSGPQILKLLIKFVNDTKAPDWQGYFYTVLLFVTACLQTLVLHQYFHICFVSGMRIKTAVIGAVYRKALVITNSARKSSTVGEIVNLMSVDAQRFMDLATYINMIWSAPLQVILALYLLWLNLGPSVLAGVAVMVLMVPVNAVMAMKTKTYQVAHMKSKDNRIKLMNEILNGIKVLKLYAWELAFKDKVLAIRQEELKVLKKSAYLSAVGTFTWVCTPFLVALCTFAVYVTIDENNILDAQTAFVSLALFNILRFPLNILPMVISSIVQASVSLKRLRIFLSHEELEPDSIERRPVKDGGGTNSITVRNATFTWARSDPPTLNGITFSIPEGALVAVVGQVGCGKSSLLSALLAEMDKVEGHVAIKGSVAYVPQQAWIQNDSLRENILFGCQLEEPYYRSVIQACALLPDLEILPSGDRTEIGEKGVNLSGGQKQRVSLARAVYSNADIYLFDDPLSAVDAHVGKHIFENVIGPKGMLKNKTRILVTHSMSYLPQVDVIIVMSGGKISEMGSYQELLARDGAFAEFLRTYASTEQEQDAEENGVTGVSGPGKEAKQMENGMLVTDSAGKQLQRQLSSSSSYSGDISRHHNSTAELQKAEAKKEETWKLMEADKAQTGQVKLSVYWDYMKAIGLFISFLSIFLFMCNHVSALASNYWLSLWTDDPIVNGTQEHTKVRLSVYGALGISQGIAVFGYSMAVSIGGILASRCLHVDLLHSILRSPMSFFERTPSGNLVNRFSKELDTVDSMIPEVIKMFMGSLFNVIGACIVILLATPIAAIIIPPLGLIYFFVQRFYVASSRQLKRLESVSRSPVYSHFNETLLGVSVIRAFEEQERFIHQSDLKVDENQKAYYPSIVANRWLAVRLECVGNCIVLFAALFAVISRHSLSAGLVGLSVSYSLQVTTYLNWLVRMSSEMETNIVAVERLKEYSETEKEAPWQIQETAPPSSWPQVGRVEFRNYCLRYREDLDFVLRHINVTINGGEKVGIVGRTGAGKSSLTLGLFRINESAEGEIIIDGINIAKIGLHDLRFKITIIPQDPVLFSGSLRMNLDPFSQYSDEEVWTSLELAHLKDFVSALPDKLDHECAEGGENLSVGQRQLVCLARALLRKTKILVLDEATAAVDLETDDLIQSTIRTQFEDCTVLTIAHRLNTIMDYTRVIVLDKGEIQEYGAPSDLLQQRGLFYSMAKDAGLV
Sequence of ATP-dependent translocase ABCB1 (P08183 whole entry): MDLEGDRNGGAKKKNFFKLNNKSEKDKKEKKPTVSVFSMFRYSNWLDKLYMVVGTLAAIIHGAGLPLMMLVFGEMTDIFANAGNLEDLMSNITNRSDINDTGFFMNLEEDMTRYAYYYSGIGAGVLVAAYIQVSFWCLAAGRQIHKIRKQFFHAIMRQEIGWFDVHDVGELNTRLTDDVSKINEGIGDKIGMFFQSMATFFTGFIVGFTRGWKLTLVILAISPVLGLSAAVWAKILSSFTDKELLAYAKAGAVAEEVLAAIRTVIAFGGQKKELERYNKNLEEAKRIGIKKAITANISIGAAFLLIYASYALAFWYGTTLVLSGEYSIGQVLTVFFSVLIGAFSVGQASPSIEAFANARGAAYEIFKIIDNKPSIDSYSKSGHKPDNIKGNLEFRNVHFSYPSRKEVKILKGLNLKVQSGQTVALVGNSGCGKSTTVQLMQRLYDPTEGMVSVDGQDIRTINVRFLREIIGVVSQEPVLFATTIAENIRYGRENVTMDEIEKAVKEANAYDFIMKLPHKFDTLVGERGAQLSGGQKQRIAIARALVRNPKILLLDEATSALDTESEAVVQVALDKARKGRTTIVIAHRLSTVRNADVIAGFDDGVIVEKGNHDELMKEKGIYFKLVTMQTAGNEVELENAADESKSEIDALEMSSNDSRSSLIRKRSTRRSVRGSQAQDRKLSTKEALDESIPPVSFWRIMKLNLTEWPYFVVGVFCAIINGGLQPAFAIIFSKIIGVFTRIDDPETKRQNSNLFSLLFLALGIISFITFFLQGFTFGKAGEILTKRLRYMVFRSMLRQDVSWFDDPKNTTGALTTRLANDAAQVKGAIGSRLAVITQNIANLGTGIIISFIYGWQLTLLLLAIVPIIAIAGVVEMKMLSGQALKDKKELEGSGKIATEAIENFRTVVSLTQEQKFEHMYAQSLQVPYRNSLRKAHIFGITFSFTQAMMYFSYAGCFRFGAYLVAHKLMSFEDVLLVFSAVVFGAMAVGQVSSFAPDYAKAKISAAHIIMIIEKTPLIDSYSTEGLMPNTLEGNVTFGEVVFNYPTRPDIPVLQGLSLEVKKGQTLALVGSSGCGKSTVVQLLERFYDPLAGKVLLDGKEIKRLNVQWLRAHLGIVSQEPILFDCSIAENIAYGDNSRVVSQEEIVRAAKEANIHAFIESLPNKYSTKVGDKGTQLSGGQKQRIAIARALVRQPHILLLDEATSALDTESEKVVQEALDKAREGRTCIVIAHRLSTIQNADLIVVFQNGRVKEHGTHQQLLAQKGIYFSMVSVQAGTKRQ
Sequence of ABCB1 (P-glycoprotein) (P08183 whole entry): as above
Sequence of Multidrug resistance-associated protein 1 (P33527 whole entry): as the sequence (P33527 whole entry) above

SMILES | inhibition at 30 µM (MRP1 (ABCC1)) [%] | IC50 ([1]; read-out: IC50) [µM] | IC50 ([2]; read-out: IC50) [µM] | Emax at 10 µM (ABCG2 (BCRP)) [%] | IC50 ([2]; kbv1) | IC50 ([1]; mcf7/topo) | further results
COC(=O)c1ccc(CN2CCN(c3cc(=O)c4c(OC)cc(OC)cc4o3)CC2)cc1 | 118 | > 100 | > 100 |  |  |  | 
COc1ccc(CCNC(=O)c2cc(=O)c3c(OCc4ccccc4)cccc3o2)cc1OC |  |  |  | 108 | Not Active |  | 
COc1cc(OC)c2c(=O)cc(N3CCN(Cc4ccc(F)c(F)c4)CC3)oc2c1 | 141 | 66.6 | 58.5 | 50.4 |  |  | inhibition at 1 µM (ABCB1 (P-glycoprotein)): 14.3%
COc1cc(O)c2c(=O)cc(C(=O)N3CCN(Cc4ccccc4[N+](=O)[O-])CC3)oc2c1 | 68.8 | 34.9 |  | 90.5 | Not Active |  | 
COc1cc(OC)c2c(=O)cc(N3CCN(CCc4ccc([N+](=O)[O-])cc4)CC3)oc2c1 | 118 | 36.9 | 33 | 31.9 |  |  | Stability [3]: Stable; Activity (HaCaT): Non-toxic; inhibition at 1 µM (ABCB1 (P-glycoprotein)): 54.8%
COc1cc(OC)c2c(=O)cc(N3CCN(CCc4ccccc4)CC3)oc2c1 | 44.5 | > 100 |  |  | Not Active |  | Stability [3]: Stable; Activity (HaCaT): Non-toxic
COc1cc(OC)c2c(=O)cc(N3CCN(Cc4ccc(S(=O)(=O)C(F)(F)F)cc4)CC3)oc2c1 | 98.8 | > 100 | > 100 |  |  |  | 
COc1cc(OC)c2c(=O)cc(N3CCN(C(=O)c4ccc([N+](=O)[O-])cc4)CC3)oc2c1 | 19.7 |  |  |  | Not Active | Not Active | 
COc1cc(OC)c2c(=O)cc(N3CCN(C)CC3)oc2c1 |  |  |  |  | Not Active | Not Active | 
COc1cc(OC)c2c(=O)cc(N3CCN(Cc4ccc(NC(C)=O)cc4)CC3)oc2c1 |  |  |  |  | Not Active | Not Active | 
COc1cc(OC)c2c(=O)cc(N3CCN(Cc4cccc([N+](=O)[O-])c4)CC3)oc2c1 |  | 38.2 | 32.8 | 44 |  |  | Imax [4]: 193.3%; inhibition at 1 µM (ABCB1 (P-glycoprotein)): 29.2%
COc1cc(OC)c2c(=O)cc(N3CCN(c4ccc([N+](=O)[O-])cc4)CC3)oc2c1 | 64.1 |  |  | 22.6 | Not Active |  | 
COc1cc2c(cc1OC)CN(CCc1ccc(NC(=O)c3cc(OC)c(OC)cc3NC(=O)c3cnc4ccccc4c3)cc1)CC2 |  |  | 0.22 |  |  |  | 
COc1cc(OC)c2c(=O)cc(NCCCN3CCOCC3)oc2c1 | 14 |  |  |  | Not Active | Not Active | 
CN(C)C(=O)CCSC(SCCC(=O)[O-])c1cccc(/C=C/c2ccc3ccc(Cl)cc3n2)c1.[Na+] (centres undefined) |  |  |  |  | Not Active | Not Active | 
COc1cc(OC)c2c(=O)cc(N3CCN(Cc4ccc(N)cc4)CC3)oc2c1 |  |  |  |  | Not Active | Not Active | 
COc1cc([C@@H]2c3cc4c(cc3[C@@H](O[C@@H]3O[C@@H]5CO[C@@H](C)O[C@H]5[C@H](O)[C@H]3O)[C@H]3COC(=O)[C@H]23)OCO4)cc(OC)c1O |  |  |  |  |  |  | Activity (MDCK2 [5]): Active; Activity (MDCK2 [6]): Active
COc1cc(OC)c2c(=O)cc(N3CCN(Cc4ccccc4[N+](=O)[O-])CC3)oc2c1 | 68.8 | 37.6 | > 100 | 72.6 |  |  | 
COc1cc(OC)c2c(=O)cc(N3CCN(Cc4ccc(C(F)(F)F)cc4)CC3)oc2c1 |  | > 100 | 31.3 |  |  |  | Imax [4]: 158.6%; inhibition at 1 µM (ABCB1 (P-glycoprotein)): 21.8%
COc1cc(OC)c2c(=O)cc(C(=O)N3CCN(CCc4ccc([N+](=O)[O-])cc4)CC3)oc2c1 | 139 | > 100 | 83.9 |  |  |  | Stability [3]: Stable; Activity (HaCaT): Non-toxic; inhibition at 1 µM (ABCB1 (P-glycoprotein)): 37.7%
COc1cc(OC)c2c(=O)cc(N3CCN(Cc4ccc(C#N)cc4)CC3)oc2c1 | 115 | 99.7 | > 100 | 59.1 |  |  | 
COc1cc(OC)c2c(=O)cc(NCCc3ccc(OC)c(OC)c3)oc2c1 |  | > 100 |  |  | Not Active |  | 
COc1cc(O)c2c(=O)cc(C(=O)N3CCN(Cc4ccc([N+](=O)[O-])cc4)CC3)oc2c1 | 70.5 | 12 |  | 23.1 | Not Active |  | Stability [3]: Stable; Activity (HaCaT): Non-toxic
COc1cc(OC)c2c(=O)cc(N3CCN(Cc4ccc([N+](=O)[O-])cc4)CC3)oc2c1 | 130 | 87.8 |  | 56.9 | Not Active |  | Stability [3]: Stable; Activity (HaCaT): Non-toxic
COc1cc(OC)c2c(=O)cc(N3CCN(Cc4ccccc4)CC3)oc2c1 |  |  |  |  | Not Active | Not Active | 
COc1cc(OC)c2c(=O)cc(C(=O)N3CCN(Cc4ccc([N+](=O)[O-])cc4)CC3)oc2c1 | 73.1 | > 100 | 58.2 |  |  |  | Activity (HaCaT): Non-toxic; inhibition at 1 µM (ABCB1 (P-glycoprotein)): 33.4%
COc1cc(OC)c2c(=O)cc(N3CCN(Cc4ccc(SC(F)(F)F)cc4)CC3)oc2c1 | 136 | > 100 | 36.6 |  |  |  | inhibition at 1 µM (ABCB1 (P-glycoprotein)): 29.4%
COc1cccc2oc(N3CCN(Cc4ccc([N+](=O)[O-])cc4)CC3)cc(=O)c12 | 38.8 |  |  |  | Not Active | Not Active | 
COc1ccc(CN2CCN(c3cc(=O)c4c(OC)cc(OC)cc4o3)CC2)cc1 |  | > 100 |  |  | Not Active |  | 
COc1cc(OC)c2c(=O)cc(N3CCN(Cc4ccc(S(C)(=O)=O)cc4)CC3)oc2c1 |  |  |  |  | Not Active | Not Active | 

Source: ChEMBL document CHEMBL3763047, “Flavonoid derivatives as selective ABCC1 modulators: Synthesis and functional characterization” (Eur J Med Chem, 2016)
